Measured values as given in PubChem BioAssay.
Records with an inconclusive call do not appear.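 The calls were made as follows, unless noted: active = viability increase at or above a cutoff of the median across tested compounds plus 3 SD (cut at about 8.5% in these data, passing the limit was not always enough); inconclusive = some gains above the cutoff, reason not given; inactive = the rest.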

How the values were obtained:
[1] = S. cerevisiae growth inhibition in permissive medium (OD615), pilot counter-assay for S. cerevisiae lifespan shortening project, permissive growth control (AID 705;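 active = growth inhibition above 25% in both replicates, a cutoff set 3 SD above the mean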); settings: OD615, 24 h, at 10 µM, stronger effect = higher value
Summary of the method: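 Timing: 24 h exposure, 30 °C / Material: Saccharomyces cerevisiae strain carrying genetically modified DeaD replicative-lifespan system / Signal: OD at 615 nm / Compound: 10 µM single dose, 0.25% DMSO / Medium: SC raffinose/galactose permissive medium / Evaluation: reduction in yeast growth (OD615)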

[2] = S. cerevisiae growth inhibition in restrictive medium, OD615, pilot screen, restrictive growth control, yeast lifespan reduction project (AID 706;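 active = growth inhibition above a set limit, 3 SD over mean compound inhibition, in both replicates, cut at about 43% in these data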;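 also: modified DeaD lifespan yeast strain shifted to restrictive glucose medium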); settings: OD615, 48 h, at 10 µM, stronger effect = higher value
Summary of the method: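 System: Engineered S. cerevisiae DeaD strain | Detection: OD615 | Buffer or medium: CSMM-D glucose medium | Doses: 10 µM compound, 0.25% DMSO | Timing: 4 h pre-growth plus 48 h compound exposure, 30 °C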

[3] = doxorubicin toxicity protection in MRP-1 cells – H69AR cells, CellTiter-Glo, duplicate, MRP-1 activator project, pilot screen (AID 807); settings: H69AR viability with doxorubicin, CellTiter-Glo luminescence; at 10 µM; stronger effect = higher value;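 also: compound pretreatment 18-22 h then 72 h combined with doxorubicin; 0% = doxorubicin alone and 100% = vehicle without doxorubicin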
[4] = viability of HCT116 without oncogenic beta-catenin – human colon tumor cells, pilot screen (AID 823;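 active = cell viability at or below a set limit in both duplicate runs, the limit being the all-compound median minus 4 SD, cut at about 23% in these data, passing the limit was not always enough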;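 also: 0% = wells killed by 20 µM Hyamine and 100% = untreated DMSO cell wells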); settings: HCT116 beta-catenin knockout viability, CellTiter-Glo, 60 h; at 10 µM; stronger effect = lower value
[5] = viability of PTEN-null HCT116 cells – cell-based, HCT116 clonal line, CellTiter-Glo, pilot screen (AID 824;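 active = viability at or below 27.92% in each of two runs, the all-compound median minus 4 SD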;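 also: 0% = 20 µM Hyamine control and 100% = vehicle cell control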); settings: HCT116 PTEN-deleted viability, 60 h, at 10 µM, stronger effect = lower value
[6] = RAM pathway blockade in budding yeast – dse1pr::URA3 reporter, 5-FOA selection, pilot screen (AID 869;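 active = inhibition over a set limit, the all-compound mean plus 3 SD, in both replicate runs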;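 also: 0% = DMSO wells with no growth and 100% = 10 µM 1-NA-PP1 with full growth; RAM network block rescues cells from 5-FOA so hits raise OD615 growth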); settings: S. cerevisiae dse1pr::URA3 5-FOA growth, OD615, 2 d; at 10 µM; stronger effect = higher value; strain carries analog-sensitive mutant Cbk1 kinase
[7] = RAM signaling pathway blockade in yeast – S. cerevisiae, Pdr1DBD-CYC8 efflux-inhibited sensitized strain, primary screen (AID 1298;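 active = RAM network inhibition above 8.4% in each of two replicates, 3 SD over the compound average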;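 also: 0% = DMSO untreated cells without growth and 100% = 10 µM 1-NA-PP1 full growth; higher means more yeast growth rescued from 5-FOA killing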); settings: S. cerevisiae cbk1-as DSE1-URA3 strain, 5-FOA growth OD615, 2 d; at 50 µM; stronger effect = higher value

CCOC(=O)c1c(C)oc2cc(Br)c(O)c(Br)c12
inactive: growth inhibition [1] -19% | growth inhibition [2] -14.6% | viability increase [3] -2.05% | viability [4] 93.6% | viability [5] 85.7% | inhibition [6] 0.86% | RAM network inhibition [7] 0.68%

O=C(NCc1cccnc1)c1cnn2ccccc12
inactive: growth inhibition [1] -7.88% | growth inhibition [2] -0.235% | viability increase [3] -1.28% | viability [4] 106% | viability [5] 90.9% | inhibition [6] 1.62% | RAM network inhibition [7] 0.38%

Cc1cc(C)n2nc(Nc3ccccc3)cc2n1
inactive: growth inhibition [1] -3.93% | growth inhibition [2] -10.7% | viability increase [3] -4.34% | viability [4] 90.1% | viability [5] 89.7% | inhibition [6] 1.97% | RAM network inhibition [7] 4.89%

COc1cccc2c(=O)c(C/C=C(/C)Cl)c(C)[nH]c12
inactive: growth inhibition [1] -2.8% | growth inhibition [2] 5.71% | viability increase [3] -2.38% | viability [4] 97.5% | viability [5] 91.6% | inhibition [6] 0.075% | RAM network inhibition [7] -0.16%

Cc1ccc2c(CC(=O)O)coc2c1
inactive: growth inhibition [1] -5.59% | growth inhibition [2] 27.6% | viability increase [3] -0.46% | viability [4] 89.3% | viability [5] 97.5% | inhibition [6] -0.825% | RAM network inhibition [7] -1.05%

CC(C)N(C(=O)COc1ccc(Br)cc1Cl)C(C)C
inactive: growth inhibition [1] -6.94% | growth inhibition [2] -12.8% | viability increase [3] 0.81% | viability [4] 76.5% | viability [5] 83.1% | inhibition [6] 1.12% | RAM network inhibition [7] 0.74%

CCCCOC(=O)c1ccc(NS(=O)(=O)c2cc(-c3nnnn3CC)ccc2OC)cc1
inactive: growth inhibition [1] 3.03% | growth inhibition [2] 2.27% | viability increase [3] -2.06% | viability [4] 91.5% | viability [5] 98% | inhibition [6] 0.93% | RAM network inhibition [7] 4.7%

O=C(CCCOc1ccccc1)n1nnc2ccccc21
inactive: growth inhibition [1] -10.8% | growth inhibition [2] -9.88% | viability increase [3] -1.21% | viability [4] 98.9% | viability [5] 100% | inhibition [6] 0.75% | RAM network inhibition [7] 0.05%

COC(=O)C1=C(N)OC2=C(C(=O)CC(C)(C)C2)C1c1cccnc1 (stereo unspecified)
inactive: growth inhibition [1] -3.42% | growth inhibition [2] -15.1% | viability increase [3] -1.92% | viability [4] 95.4% | viability [5] 90.4% | inhibition [6] 0.305% | RAM network inhibition [7] 2.43%

Cc1oc(-c2ccc(Cl)cc2)nc1CN1CCCC(C(=O)N2CCN(C(=O)c3ccco3)CC2)C1 (stereo unspecified)
inactive: growth inhibition [1] -8.52% | growth inhibition [2] -14.5% | viability increase [3] -4.07% | viability [4] 33.8% | viability [5] 54.6% | inhibition [6] -0.38% | RAM network inhibition [7] 7.1%

CCOc1ccccc1C1C(C(N)=O)=C(C)Nc2nc(CCCO)nn21 (stereo unspecified)
inactive: growth inhibition [1] -13.8% | growth inhibition [2] 2.83% | viability increase [3] -1.39% | viability [4] 100% | viability [5] 102% | inhibition [6] 2.46% | RAM network inhibition [7] -1.1%

O=C(NC1CCCCC1)C1CCN(S(=O)(=O)c2cccc3cccnc23)CC1
inactive: growth inhibition [1] 4.71% | growth inhibition [2] -0.575% | viability increase [3] -0.83% | viability [4] 101% | viability [5] 102% | inhibition [6] 0.46% | RAM network inhibition [7] 1.34%

CCc1cc(C(=O)Cc2ccc(F)cc2)c(O)cc1O
inactive: growth inhibition [1] -1.34% | growth inhibition [2] -3.73% | viability increase [3] -3.8% | viability [4] 98.8% | viability [5] 86.5% | inhibition [6] 0.665% | RAM network inhibition [7] -2.4%

CCCc1cc(C(=O)Nc2ccc(C)cc2)no1
inactive: growth inhibition [1] -3.58% | growth inhibition [2] -5.4% | viability increase [3] -0.63% | viability [4] 101% | viability [5] 97.6% | inhibition [6] 1.32% | RAM network inhibition [7] 1.86%

COCCOC(=O)C1=C(C)NC(=O)NC1c1c(F)cccc1Cl (stereo unspecified)
inactive: growth inhibition [1] -7.95% | growth inhibition [2] -2.18% | viability increase [3] 0% | viability [4] 106% | viability [5] 95.8% | inhibition [6] 0.515% | RAM network inhibition [7] 0.88%

CCN(CCNC(=O)C1CCN(c2nnc(-n3cccc3)s2)CC1)c1ccccc1
inactive: growth inhibition [1] -4.1% | growth inhibition [2] -6.63% | viability increase [3] -3.79% | viability [4] 90.6% | viability [5] 92.7% | inhibition [6] 0.38% | RAM network inhibition [7] 8.71%

O=C(CNS(=O)(=O)c1cccc2nsnc12)NCc1ccc(Cl)cc1
inactive: growth inhibition [1] -2.9% | growth inhibition [2] -2.34% | viability increase [3] -4.44% | viability [4] 88% | viability [5] 91.5% | inhibition [6] 0.415% | RAM network inhibition [7] 4.28%

O=C(COc1cccc2ccccc12)N1CCN(c2ccccc2)CC1
inactive: growth inhibition [1] -6.48% | growth inhibition [2] -22% | viability increase [3] 1.21% | viability [4] 90.8% | viability [5] 89% | inhibition [6] 2.06% | RAM network inhibition [7] 11.7%
